Screening data as filed in PubChem BioAssay.
Compounds with a hit are over-represented: about 4.7% of the library has one in this group of screens.
NR3A LBD binder: NR3A (human) ligand-binding domain modulation | NR3A LBD differential scanning fluorimetry, Tm shift; 0% = protein alone, 100% = glycine-bound protein | Tm shift relative to glycine control, % at 25 µM | actives 2.5% (n = 340,000) | AID 1259313;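 active = melting temperature shift of at least 10% of the positive control shift, at one fixed dose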
ADAM10 inh: inhibitors of human ADAM10; AID 720582; recombinant ADAM10, EDANS/DABCYL FRET peptide cleavage, 3 h; O14672; actives 0.62% (n = 370,000); inhibition, % at 7 µM;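 active = inhibition above a per-campaign cutoff equal to the mean of compounds falling between control-based bounds plus 3 SD, cut at about 20% in these data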
SKN-1 block: C. elegans SKN-1 inhibition; C. elegans VP596 Pgst-4::GFP/RFP ratio, acrylamide-induced, 24 h; actives 0.49% (n = 360,000); inhibition, % at 21.8 µM;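 active = interference check ratio from 0.5 to 1.5 plus GFP to RFP signal ratio inhibition reaching or exceeding a fixed threshold, cut at about 30% in these data, passing the limit was not always enough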
MT1-MMP act inh: inhibitors of human MT1-MMP activation. GFP/RFP ratio change, % at 20 µM. HT1080 RFP-PRO-GFP cells, GFP/RFP ratio fluorescence, overnight; percent of plate control window, DMSO zero. AID 651647. actives 0.061% (n = 360,000);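 active = GFP/RFP ratio change of at least 30% with cell ATP level not reduced by more than half and red fluorescence within 50% of control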
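Test system: HT1080 RFP-PRO-GFP cells; Benchmarks: DMSO and RFP-L50D-GFP cell wells; Timing: cells overnight before dosing, compound overnight, 37 °C, 5% CO2; Compound: one 20 µM compound dose with 1% DMSO; Read-out: GFP/RFP fluorescence ratio.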
ADAM17 inh: inhibitors of human ADAM17; P78536; actives 0.83% (n = 370,000); recombinant ADAM17, EDANS/DABCYL FRET peptide cleavage; inhibition, % at 6.95 µM;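 active = inhibition above the mean of compounds lying between control limits plus 3 SD, set per campaign, cut at about 8.5% in these data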
Target sequence (P78536 215-824 limits assumed): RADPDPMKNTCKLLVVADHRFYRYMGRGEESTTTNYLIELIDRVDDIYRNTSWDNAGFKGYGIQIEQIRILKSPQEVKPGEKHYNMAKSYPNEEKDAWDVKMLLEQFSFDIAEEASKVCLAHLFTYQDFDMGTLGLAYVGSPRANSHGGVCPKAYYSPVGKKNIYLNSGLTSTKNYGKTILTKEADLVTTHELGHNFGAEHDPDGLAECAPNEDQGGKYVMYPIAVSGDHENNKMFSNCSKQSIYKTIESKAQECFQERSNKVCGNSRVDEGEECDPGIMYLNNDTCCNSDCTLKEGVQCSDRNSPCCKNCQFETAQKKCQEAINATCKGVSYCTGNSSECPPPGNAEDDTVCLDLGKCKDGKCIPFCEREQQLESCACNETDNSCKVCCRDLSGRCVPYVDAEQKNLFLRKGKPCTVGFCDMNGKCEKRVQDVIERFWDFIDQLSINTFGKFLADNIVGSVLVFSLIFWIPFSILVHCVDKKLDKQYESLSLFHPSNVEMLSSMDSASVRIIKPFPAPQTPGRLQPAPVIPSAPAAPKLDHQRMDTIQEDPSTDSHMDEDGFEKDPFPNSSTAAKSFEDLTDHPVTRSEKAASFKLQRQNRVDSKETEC
MPTP inh: permeability transition pore inhibition | isolated mouse mitochondria, Ca2+ swelling absorbance, 30 min | inhibition, % at 10 µM | actives 1.4% (n = 360,000) | AID 602449;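 active = inhibition of 50% or more, scaled per plate between neutral and stimulator controls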
MPTP counter: mitochondrial membrane potential, counter-screen | inhibition, % at 10 µM | shares compounds with MPTP inh | isolated mitochondria, Rhodamine 123 fluorescence | actives 78% (n = 5,000); in the data active = inhibition above about 22%
MPTP abs DR: dose response confirmation of mitochondrial permeability transition pore inhibitors | IC50, µM | isolated mitochondria swelling, absorbance | actives 58% (n = 780) | shares compounds with MPTP inh; in the data active = IC50 below about 20 µM
MPTP cs DR: active in counter-screen for permeability transition pore inhibitors; shares compounds with MPTP inh; isolated mitochondria counterscreen, fluorescence read-out; IC50, µM; actives 49% (n = 780); AID 651564; in the data active = IC50 below about 80 µM
Numbers stand for hits; - = inactive; . = not tested or not shown; ! = not confirmed by another sample.

SMILES	NR3A LBD binder	ADAM10 inh	SKN-1 block	MT1-MMP act inh	ADAM17 inh	MPTP inh	MPTP counter	others
Cc1ccc(C)n1NC(=O)c1cccs1	-	-	-	-	-	-	.
N#CCCn1cc(CNC2CCC(O)CC2)c2ccccc21 (configuration not stated)	-	-	-	-	-	-	.
Cc1ccc(-c2noc(C3CCCN(C(=O)c4ccc(C(C)(C)C)cc4)C3)n2)o1 (configuration not stated)	-	-	-	-	-	61	39
N#Cc1cccc(C(c2nnnn2C2CCCC2)N2CCCCCC2)c1 (configuration not stated)	-	-	-	-	-	-	.
COc1cccc(OCC(=O)Nc2cc(Cl)ccc2Oc2ccccc2)c1	-	-	-	-	-	-	.
Cc1c(NC(=O)COC(=O)Cn2cc(C(F)(F)F)ccc2=O)cccc1[N+](=O)[O-]	-	-	-	-	-	-	.
CCC(CO)Nc1ccc(-c2n[nH]c(=O)c3ccccc23)cc1[N+](=O)[O-] (configuration not stated)	-	-	-	-	-	-	.
NC[C@@H]1O[C@H](C23CC4CC(CC(C4)C2)C3)Cc2c1ccc(O)c2O	-	-	-	-	-	93.6	-
Cc1ccccc1-n1ncc2c(SCC(=O)NC3CCCC3)ncnc21	-	-	-	-	-	80	28
FC(F)(F)c1cccc(NC(=S)Nc2cccc(NC(=S)Nc3cccc(C(F)(F)F)c3)n2)c1	-	-	-	-	-	91	64
CN(C)CCn1c(=O)n(-c2ccc(F)cc2)c(=O)c2c3c(sc21)CCCCC3	-	-	-	-	-	-	.
CCOC(=O)C1=C(COCCN)NC(C)=C(C(=O)OC)C1c1ccccc1Cl (configuration not stated)	-	-	-	-	-	99	-	MPTP abs DR=4;MPTP cs DR=72!
CC(C)COC(=O)N(C)C[C@H]1OCc2cn(nn2)CCCC(=O)N([C@@H](C)CO)C[C@@H]1C	.	-	-	-	-	-	.
CC(=O)Nc1ccc(NC(=O)c2ccc(S(=O)(=O)N3CCCCCC3)cc2)cc1	.	-	-	-	-	-	.
O=C(c1ccccc1)N1CCC(c2nc(-c3ccc(S(=O)(=O)NCC4CCCO4)cc3)no2)CC1 (configuration not stated)	-	-	-	-	-	53	62
O=C(c1cccc(S(=O)(=O)N2CCN(c3ccc(F)cc3)CC2)c1)N1CCCC(C(F)(F)F)C1 (configuration not stated)	-	-	-	-	-	73	85
CC(O)CNc1nc2c(c(=O)n(Cc3cccc(Cl)c3)c(=O)n2C)n1C (configuration not stated)	-	-	-	-	-	-	.
Cc1ccccc1S(=O)(=O)c1cc2ccccc2nc1N	-	-	-	-	-	-	.
O=C(Nc1cccc([N+](=O)[O-])c1)NN1CCCCCC1	-	-	-	-	-	94	82
CC1CCc2c(sc3nc(C4CC4)nc(N4CCN(C(=O)c5ccco5)CC4)c23)C1 (configuration not stated)	-	-	-	-	-	64.3	68.5
CC(=O)Nc1cccc(NC(=O)CSc2ncc(-c3ccc(Cl)cc3)n2Cc2ccco2)c1	-	-	-	-	-	-	.
O=C(Nc1cccc([N+](=O)[O-])c1)c1ccc(CSc2ccccc2)cc1	31	-	-	-	-	78	86
CSc1nn(-c2ccc(C(=O)OC(C(=O)NC(N)=O)C(C)C)cc2)c(=S)s1 (configuration not stated)	-	-	-	-	-	-	.
O=C(COc1ccc(-n2ccnc2)cc1)Nc1cccc(Cl)c1	-	-	-	-	-	89	57
Cc1ccc(CNc2nc(NCc3ccccc3)nc3ccsc23)c(C)c1	.	-	-	-	-	53.3	100.8
SMILES	NR3A LBD binder	ADAM10 inh	SKN-1 block	MT1-MMP act inh	ADAM17 inh	MPTP inh	MPTP counter	others
CCCCn1c(SCC(=O)c2ccccc2)nc2ccsc2c1=O	-	-	-	-	-	64	-	MPTP abs DR=-;MPTP cs DR=-
O=C(O)C1=CCCc2ccc(F)cc21	-	-	-	-	-	-	.
CNc1cc(F)nc(F)n1	-	-	-	-	-	-	.
O=C(Cc1ccc(Cl)cc1)Nc1cccc(S(=O)(=O)Nc2ccccc2F)c1	-	-	-	-	-	60	64
Cc1ccc2nc(/C(C#N)=C\c3ccc(Oc4ccc(C(F)(F)F)cc4[N+](=O)[O-])cc3)[nH]c2c1	-	-	-	-	-	99	59
Cc1cccc([C@@H]2[C@@H]3C(=O)N(Cc4ccccc4)C(=O)[C@@H]3[C@]3(Cc4ccc(Cl)cc4)C(=O)N(c4ccccc4)C(=O)N23)c1	-	-	-	-	-	-	.
Cc1nc(-c2cccc(NC(=O)c3ccc(Br)o3)c2)cs1	-	-	-	-	-	-	.
O=C(NNC(=S)Nc1ccccc1C(F)(F)F)c1cccnc1	-	-	-	-	-	-	.
Cn1cc(CN2CCCC(C(=O)c3ccc(-c4ccccc4)cc3)C2)cn1 (configuration not stated)	-	-	-	-	-	-	.
Cc1csc2c(N3CCN(C(=O)Nc4ccccc4)CC3)ncnc12	-	-	-	-	-	54	24
CCN(Cc1ccncc1)Cc1cn[nH]c1-c1cc(OC)c(OC)c(OC)c1	-	-	-	-	-	-	.
O=C(Nc1nc2c(s1)CCCC2)c1nn(Cc2ccccc2)c(=O)c2ccccc12	-	-	-	-	-	59	-	MPTP abs DR=-;MPTP cs DR=-
CNC(=O)Nc1cc(C(F)(F)F)cc(C(F)(F)F)c1	-	-	-	-	-	64	94
O=[N+]([O-])c1ccccc1CNc1ccc(F)c(Cl)c1	-	-	-	-	-	76.2	80.2
CC(C)C[C@H](NC1(C(=O)NC2CCCCC2)CCOCC1)C(=O)NCC(c1ccccc1)c1ccccc1	.	-	.	.	-	.	.
Nc1nn(-c2ccccc2)c(N)c1N=Nc1ccccc1F	-	-	-	-	-	-	.
C=CCNc1ncnc2c1[nH]c1ccc(Cl)cc12	-	-	-	-	-	89	94
Cc1ccc(/C=C\c2nccc3c2[nH]c2ccccc23)cc1	14	-	-	-	-	75	61
Oc1ccccc1C1=NCCNC(C(F)(F)F)=C1	-	-	-	-	-	-	.
COc1ccccc1CNc1nc(NCCOc2ccccc2)c2sccc2n1	.	-	-	-	-	59.6	90.7
